Measured values: ChEMBL document CHEMBL3588831, “Synthesis and in Vivo Evaluation of [123I]Melanin-Targeted Agents” (J Med Chem, 2015)

What was measured:
[1] = tested on: Mus musculus; assay: Biodistribution in tumor of C57BL/6J mouse bearing mouse B16F0 cells at 0.37 to 1.85 MBq, iv after 1 hr by gamma counting method; assay type: ADME, organism-based; details: in vivo
In short: (§1)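 Female C57BL/6J mice (5−6 weeks), s.c. inoculated on left flank with 3 × 10^5 B16F0 cells in Ca2+/Mg2+-free PBS, used 11 days later (tumors 2−12 mm). Radiotracer given via tail vein in 100 μL (~0.37 MBq for 1−24 h, 1.85 MBq for 48 h). Organs dissected, weighed, γ-counted, decay corrected. Expressed as % ID/g against injected-dose dilutions. Mean ± SEM, n = 5.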

[2] = tested on: Mus musculus; assay: Biodistribution in tumor of C57BL/6J mouse bearing mouse B16F0 cells at 0.37 to 1.85 MBq, iv after 6 hrs by gamma counting method; assay type: ADME, organism-based; details: in vivo; in short: as §1
[3] = tested on: Mus musculus; assay: Biodistribution in tumor of C57BL/6J mouse bearing mouse B16F0 cells at 0.37 to 1.85 MBq, iv after 16 hrs by gamma counting method; assay type: ADME, organism-based; details: in vivo; in short: as §1
[4] = tested on: Mus musculus; assay: Biodistribution in tumor of C57BL/6J mouse bearing mouse B16F0 cells at 0.37 to 1.85 MBq, iv after 24 hrs by gamma counting method; assay type: ADME, organism-based; details: in vivo; in short: as §1
[5] = tested on: Mus musculus; assay: Biodistribution in eyes of C57BL/6J mouse bearing mouse B16F0 cells at 0.37 to 1.85 MBq, iv after 1 hr by gamma counting method; assay type: ADME, organism-based, Eye; details: in vivo; in short: as §1
[6] = tested on: Mus musculus; assay: Biodistribution in eyes of C57BL/6J mouse bearing mouse B16F0 cells at 0.37 to 1.85 MBq, iv after 6 hrs by gamma counting method; assay type: ADME, organism-based, Eye; details: in vivo; in short: as §1
[7] = tested on: Mus musculus; assay: Biodistribution in eyes of C57BL/6J mouse bearing mouse B16F0 cells at 0.37 to 1.85 MBq, iv after 16 hrs by gamma counting method; assay type: ADME, organism-based, Eye; details: in vivo; in short: as §1
[8] = tested on: Mus musculus; assay: Biodistribution in eyes of C57BL/6J mouse bearing mouse B16F0 cells at 0.37 to 1.85 MBq, iv after 48 hrs by gamma counting method; assay type: ADME, organism-based, Eye; details: in vivo; in short: as §1
[9] = tested on: Mus musculus; assay: Biodistribution in large gastrointestinal tract of C57BL/6J mouse bearing mouse B16F0 cells at 0.37 to 1.85 MBq, iv after 1 hr by gamma counting method; assay type: ADME, organism-based, Large intestine; details: in vivo; in short: as §1
[10] = tested on: Mus musculus; assay: Biodistribution in large gastrointestinal tract of C57BL/6J mouse bearing mouse B16F0 cells at 0.37 to 1.85 MBq, iv after 3 hrs by gamma counting method; assay type: ADME, organism-based, Large intestine; details: in vivo; in short: as §1
[11] = tested on: Mus musculus; assay: Biodistribution in large gastrointestinal tract of C57BL/6J mouse bearing mouse B16F0 cells at 0.37 to 1.85 MBq, iv after 16 hrs by gamma counting method; assay type: ADME, organism-based, Large intestine; details: in vivo; in short: as §1
[12] = tested on: Mus musculus; assay: Biodistribution in large gastrointestinal tract of C57BL/6J mouse bearing mouse B16F0 cells at 0.37 to 1.85 MBq, iv after 24 hrs by gamma counting method; assay type: ADME, organism-based, Large intestine; details: in vivo; in short: as §1
[13] = tested on: Mus musculus; assay: Biodistribution in small gastrointestinal tract of C57BL/6J mouse bearing mouse B16F0 cells at 0.37 to 1.85 MBq, iv after 6 hrs by gamma counting method; assay type: ADME, organism-based, Small intestine; details: in vivo; in short: as §1
[14] = tested on: Mus musculus; assay: Biodistribution in small gastrointestinal tract of C57BL/6J mouse bearing mouse B16F0 cells at 0.37 to 1.85 MBq, iv after 24 hrs by gamma counting method; assay type: ADME, organism-based, Small intestine; details: in vivo; in short: as §1
[15] = tested on: Mus musculus; assay: Biodistribution in small gastrointestinal tract of C57BL/6J mouse bearing mouse B16F0 cells at 0.37 to 1.85 MBq, iv after 48 hrs by gamma counting method; assay type: ADME, organism-based; details: in vivo; in short: as §1
[16] = tested on: Mus musculus; assay: Biodistribution in thyroid gland of C57BL/6J mouse bearing mouse B16F0 cells at 0.37 to 1.85 MBq, iv after 24 hrs by gamma counting method; assay type: ADME, organism-based; details: in vivo; in short: as §1
[17] = tested on: Spleen; assay: Biodistribution in spleen of C57BL/6J mouse bearing mouse B16F0 cells at 0.37 to 1.85 MBq, iv after 1 hr by gamma counting method; assay type: ADME, organism-based; details: in vivo; in short: as §1
[18] = tested on: Spleen; assay: Biodistribution in spleen of C57BL/6J mouse bearing mouse B16F0 cells at 0.37 to 1.85 MBq, iv after 24 hrs by gamma counting method; assay type: ADME, organism-based; details: in vivo; in short: as §1
[19] = tested on: Spleen; assay: Biodistribution in spleen of C57BL/6J mouse bearing mouse B16F0 cells at 0.37 to 1.85 MBq, iv after 48 hrs by gamma counting method; assay type: ADME, organism-based; details: in vivo; in short: as §1
[20] = tested on: Liver; assay: Biodistribution in liver of C57BL/6J mouse bearing mouse B16F0 cells at 0.37 to 1.85 MBq, iv after 1 hr by gamma counting method; assay type: ADME, organism-based; details: in vivo; in short: as §1
[21] = tested on: Liver; assay: Biodistribution in liver of C57BL/6J mouse bearing mouse B16F0 cells at 0.37 to 1.85 MBq, iv after 24 hrs by gamma counting method; assay type: ADME, organism-based; details: in vivo; in short: as §1
[22] = tested on: Liver; assay: Biodistribution in liver of C57BL/6J mouse bearing mouse B16F0 cells at 0.37 to 1.85 MBq, iv after 48 hrs by gamma counting method; assay type: ADME, organism-based; details: in vivo; in short: as §1
[23] = tested on: Kidney; assay: Biodistribution in kidney of C57BL/6J mouse bearing mouse B16F0 cells at 0.37 to 1.85 MBq, iv after 3 hrs by gamma counting method; assay type: ADME, organism-based; details: in vivo; in short: as §1
[24] = tested on: Kidney; assay: Biodistribution in kidney of C57BL/6J mouse bearing mouse B16F0 cells at 0.37 to 1.85 MBq, iv after 16 hrs by gamma counting method; assay type: ADME, organism-based; details: in vivo; in short: as §1
[25] = tested on: Kidney; assay: Biodistribution in kidney of C57BL/6J mouse bearing mouse B16F0 cells at 0.37 to 1.85 MBq, iv after 48 hrs by gamma counting method; assay type: ADME, organism-based; details: in vivo; in short: as §1
[26] = tested on: Mus musculus; assay: Whole body clearance in C57BL/6J mouse bearing mouse B16F0 cells at 0.37 to 1.85 MBq, iv after 16 hrs by gamma counting method; assay type: ADME, organism-based; details: in vivo
[27] = Ratio of AUC in tumor to gastrointestinal tract of C57BL/6J mouse bearing mouse B16F0 cells at 0.37 to 1.85 MBq, iv by gamma counting method; assay type: ADME, organism-based; details: in vivo
In short: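 Biodistribution in B16F0-bearing C57BL/6J mice given i.v. tail-vein tracer (~0.37 MBq for 1–24 h, 1.85 MBq for 48 h). Sacrifice at 1, 3, 6, 16, 24 and 48 h, then organs dissected, weighed and γ-counted as decay-corrected % ID/g. Tumor AUC divided by each organ AUC; mean of ratios ± SEM, n = 5.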

[28] = tested on: Plasma; assay: Stability in plasma of C57BL/6J mouse bearing mouse B16F0 cells assessed as drug degradation at 0.37 to 1.85 MBq, iv after 24 hrs by radio-HPLC and radio-TLC method; assay type: ADME, organism-based; details: in vivo, in the assay text read “20 MBq” for “0.37 to 1.85 MBq”
In short: (§2)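 Tumor-bearing C57BL/6J mice were sampled 3 and 24 h after i.v. tracer. Tissue was sonicated in CH3CN/water (3:2) with cold iodo standard and KI, then centrifuged. Urine was diluted and spiked; plasma was spiked, with CH3CN precipitation for TLC. Intact fraction came from silica radio-TLC (spot matching standard Rf) and radio-HPLC with precolumn/C18 column switching.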

[29] = Stability in urine of C57BL/6J mouse bearing mouse B16F0 cells assessed as drug degradation at 0.37 to 1.85 MBq, iv after 24 hrs by radio-HPLC and radio-TLC method; assay type: ADME, organism-based; details: in vivo, in the assay text read “20 MBq” for “0.37 to 1.85 MBq”; in short: as §2

Row | Drug uptake [1] [% ID/g] | Drug uptake [2] [% ID/g] | Drug uptake [3] [% ID/g] | Drug uptake [4] [% ID/g] | Drug uptake [5] [% ID/g] | Drug uptake [6] [% ID/g] | Drug uptake [7] [% ID/g] | Drug uptake [8] [% ID/g] | Drug uptake [9] [% ID/g] | Drug uptake [10] [% ID/g] | Drug uptake [11] [% ID/g] | Drug uptake [12] [% ID/g] | Drug uptake [13] [% ID/g] | Drug uptake [14] [% ID/g] | Drug uptake [15] [% ID/g] | Drug uptake [16] [% ID/g] | Drug uptake [17] [% ID/g] | Drug uptake [18] [% ID/g] | Drug uptake [19] [% ID/g] | Drug uptake [20] [% ID/g] | Compound | further results
1 | 10.3 | 10.4 | 11.6 | 7.8 | 18.2 | 21.8 | 22.1 | 15.8 | 3.5 | 21.4 | 1.4 | 1 | 2.6 | 0.3 | 0.1 | 1 | 0.2 | 0.05 | 0.09 | 12.3 | O=C(CN1Cc2ccccc2C1=O)N1C[C@H]2CN(Cc3ccc([123I])cc3)C[C@H]2C1 | Drug uptake [21]: 0.4 % ID/g; Drug uptake [22]: 0.2 % ID/g; Drug uptake [23]: 8.4 % ID/g; Drug uptake [24]: 1 % ID/g; Drug uptake [25]: 0.2 % ID/g; CL [26]: > 98%; Ratio [27]: 2.9; Stability [28]: Unstable; Stability [29]: Unstable
2 | 19.2 | 32.5 | 20.4 | 12.9 | 40.3 | 52.8 | 28.6 | 19 | 7.9 | 59.6 | 2.3 | 1.7 | 11.5 | 0.8 | 0.1 | 2 | 3.5 | 0.2 | 0.05 | 19.5 | O=C(c1ccc2c(n1)NCCC2)N1CCN(Cc2ccc([123I])cc2)CC1 | Drug uptake [21]: 0.8 % ID/g; Drug uptake [22]: 0.2 % ID/g; Drug uptake [23]: 9 % ID/g; Drug uptake [24]: 1.2 % ID/g; Drug uptake [25]: 0.4 % ID/g; CL [26]: > 98%; Ratio [27]: 1.8; Stability [28]: Unstable; Stability [29]: Unstable
3 | 17.1 | 19.4 | 18.4 | 14.4 | 32 | 37.2 | 32.9 | 31.6 | 3.2 | 11.9 | 1.8 | 1.4 | 6.1 | 0.9 | 0.2 | 2.9 | 2.6 | 0.5 | 0.2 | 15.9 | O=C(c1ccc2cccnc2n1)N1CCN(Cc2ccc([123I])cc2)CC1 | Drug uptake [21]: 1.8 % ID/g; Drug uptake [22]: 0.7 % ID/g; Drug uptake [23]: 6.2 % ID/g; Drug uptake [24]: 1.6 % ID/g; Drug uptake [25]: 0.5 % ID/g; CL [26]: > 98%; Ratio [27]: 5.5; Stability [28]: Unstable; Stability [29]: Unstable
4 | 6.2 | 18.1 | 18.1 | 15.2 | 13.7 | 28.1 | 40.4 | 38.7 | 6.6 | 10.9 | 8.1 | 8 | 9.8 | 3.8 | 0.3 | 2.6 | 9.6 | 1.2 | 0.1 | 41.8 | O=C(CN1Cc2ccccc2C1=O)NC1CCN(Cc2ccc([123I])cc2)CC1 | Drug uptake [21]: 7.8 % ID/g; Drug uptake [22]: 1.9 % ID/g; Drug uptake [23]: 7.4 % ID/g; Drug uptake [24]: 1.8 % ID/g; Drug uptake [25]: 0.3 % ID/g; CL [26]: > 98%; Ratio [27]: 3; Stability [28]: Unstable; Stability [29]: Unstable
